This is a sample that favours compounds with a hit; in the whole collection about 1.7% have one here.
LMPTP block – LMPTP (human) inhibition; P24666; recombinant LMPTP-A, OMFP fluorogenic substrate, fluorescence intensity; inhibition, % at 20 µM; actives 0.22% (n = 360,000); AID 651560;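 active means compounds that cut the enzyme signal by at least half of the control window in the single-dose screen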
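Assay system: LMPTP-A phosphatase enzyme | Input: 0.625 nM enzyme | Also added: Fluorogenic phosphatase substrate OMFP at 400 µM final | Compound dosing: One test concentration per compound, 20 µM, with 3% DMSO overall | Schedule: 50 min enzyme reaction at room temperature, protected from light | Signal: Fluorescence intensity | Benchmarks: no-enzyme and uninhibited controls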
Pemphigus Ab inh – human desmoglein-3 autoantibody binding inhibition | actives 0.48% (n = 310,000) | P32926 | binding (percent of control), % at 10 µM | DSG3-coupled beads, scFv-anti-DSG3-GFP binding, flow cytometry; stronger effect = lower value | AID 588358;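 active means binding more than 3 SD below its plate's average and above zero; inconclusive means below that plate limit but binding exactly zero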;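 further: hits lower antibody fragment binding to DSG3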
STEP block – inhibitors of human striatal-enriched phosphatase STEP; recombinant STEP, OMFP fluorogenic substrate, fluorescence; inhibition, % at 20 µM; actives 0.25% (n = 360,000);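 active means inhibition at 20 µM, scaled per plate between control wells, above about 37%, limit read from the data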
Target sequence (P54829 whole entry, looked up): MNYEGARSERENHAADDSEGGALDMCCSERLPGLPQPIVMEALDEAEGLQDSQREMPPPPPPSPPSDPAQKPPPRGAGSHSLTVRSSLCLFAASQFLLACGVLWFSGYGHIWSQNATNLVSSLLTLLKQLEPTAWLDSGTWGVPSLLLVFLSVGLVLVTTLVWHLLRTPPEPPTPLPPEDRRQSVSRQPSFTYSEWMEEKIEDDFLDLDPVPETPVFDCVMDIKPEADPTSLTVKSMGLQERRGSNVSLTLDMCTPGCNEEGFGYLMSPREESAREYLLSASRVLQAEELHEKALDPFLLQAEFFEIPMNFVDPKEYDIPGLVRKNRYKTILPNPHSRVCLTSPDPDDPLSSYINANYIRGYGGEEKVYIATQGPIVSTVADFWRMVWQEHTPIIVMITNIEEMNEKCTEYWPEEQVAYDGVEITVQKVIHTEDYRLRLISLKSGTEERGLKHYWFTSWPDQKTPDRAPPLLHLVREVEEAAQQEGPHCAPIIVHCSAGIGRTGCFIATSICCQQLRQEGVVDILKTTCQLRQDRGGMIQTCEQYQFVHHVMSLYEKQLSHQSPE
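Also added – OMFP at 25 µM · Test system – STEP tyrosine phosphatase · Technique – FITC-channel fluorescence of OMFP product · Schedule – 20 min at room temperature, dark · Evaluation – control-normalized % inhibition with plate pattern correction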
SUMO1-SIM PPI – alters human SUMO1 binding to SIM partners; P63165; SUMO1 binding to a labelled peptide, TR-FRET, 1 h; inhibition, % at 20 µM; actives 0.33% (n = 360,000); AID 602429; in the data active means inhibition above about 37%
Target sequence (P63165 whole entry, looked up): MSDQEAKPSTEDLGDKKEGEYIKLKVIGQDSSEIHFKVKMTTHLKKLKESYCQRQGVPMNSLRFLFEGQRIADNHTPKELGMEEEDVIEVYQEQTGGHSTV
Scp1 inh – inhibitors of human Scp-1 phosphatase. Q9GZU7. Recombinant Scp1, phosphopeptide, malachite green phosphate absorbance. inhibition, % at 20 µM. actives 0.88% (n = 340,000);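 active means inhibition above about 50% at 20 µM, limit read from the data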
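Test system: SCP-1 phosphatase catalytic domain, residues 76-261; measured by: colorimetric phosphate reagent with accelerator and stabiliser, absorbance at 630 nm; timing: enzyme reaction 45 min at room temperature, colour 5 min, stabilisation 30 min; also added: Phosphorylated 17-residue peptide substrate; compound dosing: one concentration, 20 µM, with 1.0% DMSO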
Scp1 confirm – confirmation of human Scp-1 phosphatase inhibitors; shares compounds with Scp1 inh; recombinant SCP-1 catalytic domain, phosphate release, malachite green absorbance; inhibition, % at 20 µM; actives 61% (n = 2,500)
MG interference – colorimetric interference in Scp-1 counter-screen. 2,500 tested, under 10 active. Colorimetric interference counterscreen, malachite green absorbance 630 nm. shares compounds with Scp1 inh. apparent inhibition (interference), % at 20 µM. AID 540313;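 further: compounds added after enzyme reaction finished so only phosphate colour detection is probed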
Scp1 DSF – binds human Scp-1, shifting its melting temperature; Recombinant SCP1, Sypro Orange thermal shift Tm; thermal shift relative to vanadate control, % at 40 µM; actives 25% (n = 1,500); shares compounds with Scp1 inh;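 active means substances whose mean melting-temperature shift, as a percentage of the reference inhibitor's shift, reaches about 5.3%, limit read from the data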
Each line names hits and unclear results; the compound was inactive in the other large screens (follow-up assays come after a bar, where shown).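 How the source made its calls, unless noted: active means inhibition of at least 30% at 20 µM; inactive means the rest.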

COc1cc(CC2COC(c3ccc(O)c(OC)c3)C2COC(C)=O)ccc1O (stereo not given)	Scp1 inh 85.3 | Scp1 confirm 61.1 | MG interference inactive | Scp1 DSF inactive
CCN(C[C@H]1N[C@@](Cc2ccccc2)(C(=O)OC)[C@H]2C(=O)N(C)C(=O)[C@@H]12)C(=O)COC	Scp1 inh 50 | Scp1 confirm inactive | MG interference inactive
CC(C)CCC1(C)NC(=O)N(CC(=O)c2ccc[nH]2)C1=O (stereo not given)	none
CC(=O)Nc1ccc(S(=O)(=O)NCC2CC3CCC2C3)cc1 (stereo not given)	none
C=CCn1c(=O)c2c(nc(-n3nc(C)cc3C)n2C)n(C)c1=O	none
O=C(Cn1ccc(NC(=O)OCc2ccccc2)nc1=O)NCc1ccc2c(c1)OCO2	none | Scp1 confirm inactive | MG interference inactive
Cc1nnc(SCC(=O)NC(=O)NCc2ccco2)n1Cc1ccccc1	Scp1 inh 87 | Scp1 confirm 63 | MG interference inactive | Scp1 DSF inactive
CCOC(=O)C1=C(C)NC(SC)=NC1c1ccc(OC)cc1 (stereo not given)	none
Cc1c(Cl)c(C(F)F)nn1CC(=O)NC1C(=O)N2C(C(=O)O)=C(CSc3nnnn3C)CSC12 (stereo not given)	Scp1 inh 68 | Scp1 confirm 56 | MG interference inactive | Scp1 DSF inactive
COc1ccc(Cn2c(N)c(C#N)c3nc4ccccc4nc32)cc1	none
CCCS(=O)(=O)NC(=O)C1(C)CCN(C(=O)Cc2ccc(OC)cc2)C1 (stereo not given)	none (no result: Pemphigus Ab inh, Scp1 inh)
CC(/C=C/c1ccco1)=N\NC(=O)c1cc(C)[nH]n1	Scp1 inh 52 | Scp1 confirm inactive | MG interference inactive
O=C(Cn1c(=O)n(Cc2ccco2)c(=O)c2c3c(sc21)CCCCC3)Nc1ccccc1	Scp1 inh 74 | Scp1 confirm 44 | MG interference inactive | Scp1 DSF 7.9
Cc1cccc(C)c1NC(=O)CN(C)C(=O)c1ccc2nc[nH]c2c1	Scp1 inh 50 | Scp1 confirm 55 | MG interference inactive | Scp1 DSF inactive
N[C@@H](C(=O)N[C@@H]1C(=O)N2C(C(=O)O)=C(Cl)CS[C@H]12)c1ccccc1	Scp1 inh 57.2 | Scp1 confirm 59.9 | MG interference inactive | Scp1 DSF 7.4
N=c1ccn2c(n1)OC1C(O)C(CO)OC12 (stereo not given)	none
Cc1ccc(-n2nc(-c3ccco3)cc2C(=O)O)c(C)c1	Pemphigus Ab inh 60, Scp1 inh 65 | Scp1 confirm 75 | MG interference inactive | Scp1 DSF 7.4
COc1ccc(C(=O)N/N=C\C(C)=C\c2ccccc2)cc1OC	none (no result: Pemphigus Ab inh)
Cc1ccc(C2C(C(=O)O)c3ccccc3C(=O)N2C)o1 (stereo not given)	none
O=C1Nc2ccccc2SC(c2ccccc2)C1O (stereo not given)	Scp1 inh 74 | Scp1 confirm 64 | MG interference inactive | Scp1 DSF 6.6
C/C(CC(=O)Nc1ccc2c(c1)OCCO2)=N\NC(=O)COc1cccc(C)c1	none
CN1/C(=C/c2cccc[n+]2CCO)Sc2ccccc21	Scp1 inh 103 | Scp1 confirm inactive | MG interference inactive
O=C(O)c1cc(-c2cccs2)nn1-c1cccc(Cl)c1	none
O=C(CCN1C(=O)/C(=C/c2ccc(Cl)cc2)SC1=S)Nc1cccc(C(=O)O)c1	Scp1 inh 89 | Scp1 confirm 66 | MG interference inactive | Scp1 DSF 9.7
CCOC(=O)N1CCN(c2c(NCC3CCCO3)c(=O)c2=O)CC1 (stereo not given)	Scp1 inh 82 | Scp1 confirm inactive | MG interference inactive
CS(=O)(=O)c1ccc2sc(NC(=O)c3cc4ccccc4o3)nc2c1	Scp1 inh 69 | Scp1 confirm inactive | MG interference inactive
CC(=O)OCC1=C(C(=O)O)N2C(=O)C(NC(=O)c3ccc(COc4cccc(Cl)c4Cl)o3)C2SC1 (stereo not given)	Scp1 inh 53 | Scp1 confirm 66 | MG interference inactive | Scp1 DSF inactive
Cc1cc(C)c2c(N)c(C(=O)c3ccc(Cl)c(Cl)c3)sc2n1	LMPTP block 62, Scp1 inh 80 | Scp1 confirm inactive | MG interference inactive
Clc1cc(CSc2ccccc2)nc(-c2ccccc2)n1	Scp1 inh 61 | Scp1 confirm 36 | MG interference inactive | Scp1 DSF inactive
O=c1c2ccccc2sn1-c1cc(S(=O)(=O)N2CCOCC2)ccc1N1CCCC1	Scp1 inh 88.4 | Scp1 confirm 55.0 | MG interference inactive | Scp1 DSF inactive
C[C@H](CO)N1C[C@H](C)[C@@H](CN(C)S(=O)(=O)c2cn(C)cn2)Oc2c(NS(=O)(=O)c3cccs3)cccc2C1=O	none
CC(/C=C/c1ccco1)=N\NC(=O)c1cccnc1	Scp1 inh 55 | Scp1 confirm 33 | MG interference inactive | Scp1 DSF inactive
COc1ccc(N2CC(C(=O)Nc3ccccc3N3CCCC3)CC2=O)c(OC)c1 (stereo not given)	none
CCN(CC(=O)NCc1ccc(F)cc1)C(=O)CN1CCN(c2ccccc2OC)CC1	none
COc1ccc(-c2csc(NC(=O)CSc3nc(C)nc4sc(C(=O)O)c(C)c34)n2)cc1	Scp1 inh 87.0 | Scp1 confirm 63.9 | MG interference inactive | Scp1 DSF 10.1
CC1CCC2(CC1)NC(=O)N(CC(=O)NC1(C#N)CCCCC1)C2=O (stereo not given)	none
O=C(CSc1nnc2ccccn12)NC(=O)c1ccccc1Cl	Scp1 inh 66 | Scp1 confirm 51 | MG interference inactive | Scp1 DSF inactive
C/C(Cn1nc([N+](=O)[O-])cc1C)=N\NC(=O)c1ccc(C(C)(C)C)cc1	Scp1 inh 81 | Scp1 confirm inactive | MG interference inactive
O=S(=O)(NCc1csc(-c2cccs2)n1)c1cccc(C(F)(F)F)c1	none
O=C(N/N=C/c1ccc(-c2cccc([N+](=O)[O-])c2)o1)c1ccccc1O	Scp1 inh 74 | Scp1 confirm 77 | MG interference inactive | Scp1 DSF 9.2
O=C(CSc1nnc(COc2ccccc2Cl)o1)NC(=O)NCc1ccco1	Scp1 inh 76 | Scp1 confirm 44 | MG interference inactive | Scp1 DSF inactive
O=C1NN(c2ccccc2)C(=O)/C1=C/c1ccc(-c2ccc(C(=O)O)cc2)o1	Scp1 inh 77 | Scp1 confirm 58 | MG interference inactive | Scp1 DSF 15
CC1SC(C)C(=O)N(CC(=O)Nc2ccc([N+](=O)[O-])cc2)C1=O (stereo not given)	none
CCc1cccc(C)c1NC(=O)Nc1c(Br)cnn1C	none
NS(=O)(=O)c1ccc(NC(=S)N2CCN(c3ccccc3Cl)CC2)cc1	none
